# From ChEMBL document CHEMBL1134812, “Benzamide bioisosteres incorporating dihydroheteroazole substructures: EPC synthesis and SAR leading to a selective dopamine D4 receptor partial agonist (FAUC 179)” (Bioorg Med Chem Lett, 2001)
# Columns and labels:
# [1] = target: T1, D(2) dopamine receptor (Homo sapiens, UniProt P14416); test: In vitro for its ability to displace [3H]- spiperone from cloned human dopamine D2 short receptor expressed in CHO cells; format: cell-based
# Method in brief: (§1)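 [3H]Spiperone displacement from cloned human dopamine receptors stably expressed in CHO cells: D2long, D2short, D3 and D4.4 (the D4 line used the D4.4 variant). Ki values were determined.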
# [2] = target: T1, D(2) dopamine receptor; test: In vitro for its ability to displace [3H]- spiperone from cloned human dopamine D2 long receptor expressed in CHO cells; format: cell-based; method in brief: as §1
# [3] = target: D(1A) dopamine receptor (Bos taurus, UniProt Q95136); test: In vitro for its ability to displace [3H]- SCH 23390 from Dopamine receptor D1 in bovine striatal membrane […]; format: cell-based, Striatum
# Chain of D(1A) dopamine receptor (Q95136 whole entry): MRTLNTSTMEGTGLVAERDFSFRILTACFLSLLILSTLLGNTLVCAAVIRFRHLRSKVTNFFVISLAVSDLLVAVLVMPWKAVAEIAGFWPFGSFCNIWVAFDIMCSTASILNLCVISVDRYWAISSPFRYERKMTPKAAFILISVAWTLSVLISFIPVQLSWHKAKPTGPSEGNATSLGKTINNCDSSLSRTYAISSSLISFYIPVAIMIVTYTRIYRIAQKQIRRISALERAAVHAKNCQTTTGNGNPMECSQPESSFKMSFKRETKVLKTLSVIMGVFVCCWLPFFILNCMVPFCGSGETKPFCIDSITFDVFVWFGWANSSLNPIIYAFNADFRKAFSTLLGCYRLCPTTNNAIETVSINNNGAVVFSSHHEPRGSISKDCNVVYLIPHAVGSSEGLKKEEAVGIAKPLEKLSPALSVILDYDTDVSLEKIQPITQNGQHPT
# Method in brief: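 D1 affinity was measured with bovine striatal membrane preparations and the D1-selective antagonist [3H]SCH 23390 as radioligand. Ki values were determined.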
# [4] = target: T2, D(4) dopamine receptor (Homo sapiens, UniProt P21917); test: In vitro for its ability to displace [3H]- spiperone from cloned human Dopamine receptor D4 expressed in CHO cells; format: cell-based; method in brief: as §1
# T2 sequence (P21917 whole entry): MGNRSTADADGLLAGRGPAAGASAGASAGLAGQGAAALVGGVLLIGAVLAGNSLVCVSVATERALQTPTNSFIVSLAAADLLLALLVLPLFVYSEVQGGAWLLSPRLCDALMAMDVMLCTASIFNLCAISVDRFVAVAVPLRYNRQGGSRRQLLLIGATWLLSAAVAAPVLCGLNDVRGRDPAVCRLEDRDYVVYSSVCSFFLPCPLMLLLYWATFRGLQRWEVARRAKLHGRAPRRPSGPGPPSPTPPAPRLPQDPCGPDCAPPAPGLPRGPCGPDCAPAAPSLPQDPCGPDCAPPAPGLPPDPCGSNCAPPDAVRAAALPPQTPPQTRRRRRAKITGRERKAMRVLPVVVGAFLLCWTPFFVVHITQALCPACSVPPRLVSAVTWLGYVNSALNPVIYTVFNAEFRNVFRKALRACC
# [5] = target: D(3) dopamine receptor (Homo sapiens, UniProt P35462); test: Displacement of [3H]spiperone from human Dopamine receptor D3 expressed in CHO cells; format: cell-based; method in brief: as §1
# Chain of D(3) dopamine receptor (P35462 whole entry): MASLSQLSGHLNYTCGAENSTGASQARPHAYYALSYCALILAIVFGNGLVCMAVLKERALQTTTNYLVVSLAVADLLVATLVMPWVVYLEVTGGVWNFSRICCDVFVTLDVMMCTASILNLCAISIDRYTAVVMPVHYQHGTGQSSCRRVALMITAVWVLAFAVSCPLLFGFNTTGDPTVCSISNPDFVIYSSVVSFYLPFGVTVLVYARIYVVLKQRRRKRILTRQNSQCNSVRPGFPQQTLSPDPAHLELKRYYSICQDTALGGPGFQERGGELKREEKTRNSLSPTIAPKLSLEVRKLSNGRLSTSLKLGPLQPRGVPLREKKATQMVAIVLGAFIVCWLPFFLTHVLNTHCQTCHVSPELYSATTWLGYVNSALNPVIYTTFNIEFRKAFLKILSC
# [6] = In vitro for its ability to displace [3H]- ketanserin from 5-hydroxytryptamine 2 receptor in porcine brain homogenate; format: tissue-based
# Method in brief: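 5-HT2 binding was measured in porcine brain homogenates by displacement of [3H]ketanserine. Ki values were determined.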
# [7] = target: T1, D(2) dopamine receptor; test: In vitro for its ability to displace [3H]- spiperone from cloned human Dopamine receptor D2L expressed in CHO cells; format: cell-based; method in brief: as §1
# T1 sequence (P14416 whole entry): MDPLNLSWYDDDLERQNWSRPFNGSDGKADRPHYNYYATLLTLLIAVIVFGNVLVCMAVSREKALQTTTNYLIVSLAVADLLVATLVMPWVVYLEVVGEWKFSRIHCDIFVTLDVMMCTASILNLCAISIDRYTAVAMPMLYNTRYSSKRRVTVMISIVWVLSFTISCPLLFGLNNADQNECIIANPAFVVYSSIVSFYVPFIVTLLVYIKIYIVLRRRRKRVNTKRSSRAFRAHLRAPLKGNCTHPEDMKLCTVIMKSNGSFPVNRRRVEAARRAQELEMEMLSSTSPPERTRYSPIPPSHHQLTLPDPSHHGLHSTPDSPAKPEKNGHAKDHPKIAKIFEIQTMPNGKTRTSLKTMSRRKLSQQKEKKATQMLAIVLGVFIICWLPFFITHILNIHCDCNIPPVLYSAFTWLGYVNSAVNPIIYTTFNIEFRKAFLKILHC
Ki [1],Ki [2],Ki [3],Ki [4],Ki [5],Ki [6],Ki [7],Structure (SMILES),Ki ([5]; cho)
18 µM,21 µM,0.48 µM,3.3 µM,10 µM,–,–,COc1ccc(Br)cc1C1=N[C@@H](CN2CCN(c3ccccc3)CC2)[C@@H](C)O1 (stereo in doubt),–
10 µM,14 µM,–,–,9 µM,–,–,c1ccc(C2=NC[C@H](CN3CCN(c4ccccc4)CC3)N2)cc1 (stereo in doubt),–
0.32 µM,0.82 µM,2 µM,0.44 µM,0.71 µM,–,–,C[C@@H]1OC(c2ccccc2)=N[C@H]1CN1CCN(c2ccccc2)CC1 (stereo in doubt),–
0.9 µM,2.2 µM,9 µM,1.6 µM,5.2 µM,–,–,COc1ccc(Br)cc1C1=N[C@@H](CN2CCN(c3ccccc3)CC2)CO1 (stereo in doubt; 4c),–
2.4 µM,3.7 µM,3.5 µM,0.29 µM,2.5 µM,–,–,COc1ccc(Br)cc1C1=N[C@@H](CN2CCN(c3ccccc3)CC2)[C@@H](C)O1 (stereo in doubt; 4d),–
11 µM,–,12 µM,–,7.1 µM,0.87 µM,10 µM,c1ccc(C2=NC[C@H](CN3CCN(c4ccccc4)CC3)N2)cc1 (stereo in doubt; 4e),–

# The next lines start with the compound.
Structure (SMILES),Ki [1],Ki [2],Ki [3],Ki [4],Ki [5],Ki [6],Ki [7],Ki ([5]; cho)
COc1ccc(Br)cc1C1=N[C@@H](CN2CCN(c3ccccc3)CC2)CO1 (stereo in doubt),0.11 µM,0.4 µM,2 µM,0.39 µM,1 µM,–,–,–
c1ccc(C2=N[C@@H](CN3CCN(c4ccccc4)CC3)CS2)cc1 (stereo in doubt),0.72 µM,1.1 µM,4.5 µM,1.2 µM,1.2 µM,–,–,–
c1ccc(C2=N[C@@H](CN3CCN(c4ccccc4)CC3)CO2)cc1 (stereo in doubt),0.33 µM,0.69 µM,4 µM,0.41 µM,0.69 µM,–,–,–
c1ccc(C2=N[C@@H](CN3CCN(c4ccccc4)CC3)CO2)cc1 (stereo in doubt; 4a),1.1 µM,1.7 µM,9.7 µM,0.34 µM,3.3 µM,–,–,–
C[C@@H]1OC(c2ccccc2)=N[C@H]1CN1CCN(c2ccccc2)CC1 (stereo in doubt; 4b),1.9 µM,3.2 µM,20 µM,0.7 µM,2.7 µM,–,–,–
c1ccc(C2=N[C@@H](CN3CCN(c4ccccc4)CC3)CS2)cc1 (stereo in doubt; 4f),1.1 µM,1.5 µM,16 µM,1.8 µM,–,–,–,1.2 µM
